Results reported in ChEMBL document CHEMBL1132310, “New 4-aminoquinoline Mannich base antimalarials. 1. Effect of an alkyl substituent in the 5'-position of the 4'-hydroxyanilino side chain” (J Med Chem, 1999).

How the values were obtained:
[1] = test system: Plasmodium falciparum; assay: In vitro inhibitory activity against chloroquine-resistant Plasmodium falciparum K1; type: functional, organism-based
Method in brief: (§1)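 Parasites kept in continuous culture in human erythrocytes in RPMI 1640 with 25 mM HEPES, 32 mM NaHCO3 and 10% human serum, gassed 3% O2/4% CO2/93% N2. 48-h assay at 2% parasitemia, 0.5% hematocrit, triplicate. Drugs from DMSO stocks diluted in medium. [3H]hypoxanthine added at 24 h, harvested at 48 h and counted. IC50 by probit interpolation of log dose–response.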

[2] = test system: Plasmodium falciparum; assay: In vitro inhibitory activity against chloroquine-sensitive Plasmodium falciparum HB3; type: functional, organism-based; method in brief: as §1
[3] = Resistance factor by IC50(K1)/IC50(HB3); type: functional
Method in brief: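 P. falciparum K1 (uncloned, CQ-resistant) and HB3 (sensitive), both from Thailand, were cultured in human erythrocytes in RPMI 1640/HEPES/NaHCO3 with 10% human serum under 3% O2/4% CO2. Assays ran 48 h at 2% parasitemia and 0.5% hematocrit, in triplicate, from DMSO stocks diluted in medium. [3H]hypoxanthine was added at 24 h. IC50 came from probit of the log dose-response curve. The factor is K1 IC50 divided by HB3 IC50.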

[4] = test system: Plasmodium berghei (NS strain); assay: In vivo inhibition of Plasmodium berghei infected male Swiss albino mice (Mus musculus) by oral dose
[5] = test system: Plasmodium berghei (NS strain); assay: In vivo inhibition of Plasmodium berghei infected male Swiss albino mice (Mus musculus) by intraperitoneal dose; conditions: ip

Q: For Cc1cc(Nc2ccnc3cc(Cl)ccc23)cc(CNC(C)(C)C)c1O, which IC50 [1] is on record?
A: 11.2 nM

Q: What about the IC50 [2] of the same compound?
A: 2.99 nM

Q: And the Resistance factor [3]?
A: 3.76

Q: Which IC50 [1] does the source give for CCN(CC)Cc1cc(Nc2ccnc3cc(Cl)ccc23)ccc1O.Cl here?
A: 13.2 nM

Q: And the IC50 [2]?
A: 2.47 nM

Q: What about the Resistance factor [3] of the same compound?
A: 5.35

Q: And the ED50 [4]?
A: 1.92 mg/kg

Q: And the ED50 [5]?
A: 3.3 mg/kg

Q: For CCc1cc(Nc2ccnc3cc(Cl)ccc23)cc(CNC(C)(C)C)c1O, which IC50 [1] is on record?
A: 7.9 nM

Q: And the IC50 [2]?
A: 2.97 nM

Q: What about the Resistance factor [3] of the same compound?
A: 2.65

Q: With CCN(CC)CCCC(C)Nc1ccnc2cc(Cl)ccc12 (centres undefined) as the compound, how does the Resistance factor [3] read?
A: 9.57

Q: Which IC50 [1] does the source give for CC(C)c1cc(Nc2ccnc3cc(Cl)ccc23)cc(CNC(C)(C)C)c1O here?
A: 1.87 nM

Q: And the IC50 [2]?
A: 1.24 nM

Q: What about the Resistance factor [3] of the same compound?
A: 1.5

Q: What about the ED50 [4] of the same compound?
A: 0.38 mg/kg

Q: What about the ED50 [5] of the same compound?
A: 0.78 mg/kg

Q: With CC(C)(C)NCc1cc(Nc2ccnc3cc(Cl)ccc23)ccc1O [N-TERT-BUTYL-AMODIAQUINE] as the compound, how does the IC50 [1] read?
A: 3.43 nM

Q: And the IC50 [2]?
A: 1.47 nM

Q: And the Resistance factor [3]?
A: 2.33

Q: With CC(C)(C)NCc1cc(Nc2ccnc3cc(Cl)ccc23)cc(C2CCCCC2)c1O as the compound, how does the IC50 [1] read?
A: 14.5 nM

Q: And the IC50 [2]?
A: 6.8 nM

Q: What about the Resistance factor [3] of the same compound?
A: 2.13

Q: With CC(C)(C)NCc1cc(Nc2ccnc3cc(Cl)ccc23)cc(C(C)(C)C)c1O as the compound, how does the IC50 [1] read?
A: 21.2 nM

Q: And the IC50 [2]?
A: 8.35 nM

Q: And the Resistance factor [3]?
A: 2.54

Q: Which IC50 [1] does the source give for CCCc1cc(Nc2ccnc3cc(Cl)ccc23)cc(CNC(C)(C)C)c1O here?
A: 1.83 nM

Q: What about the IC50 [2] of the same compound?
A: 0.98 nM

Q: And the Resistance factor [3]?
A: 1.86

Q: And the ED50 [4]?
A: 0.56 mg/kg

Q: What about the ED50 [5] of the same compound?
A: 0.8 mg/kg

Q: What does the source list for CCC(C)c1cc(Nc2ccnc3cc(Cl)ccc23)cc(CNC(C)(C)C)c1O (centres undefined)?
A: IC50 [1]: 5.77 nM; IC50 [2]: 1.97 nM; Resistance factor [3]: 2.92
